Data set [1] relates to IL-12. Kind of data set: IL-12 ELISA, LPS-treated CHME3. Type of data set: cell-based, human. The settings on record: selected dose. An outline of the steps:
(§1)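 Human microglia (CHME3) and astrocyte (SVG) lines at fourth passage, inflamed with LPS. […] IL-12 or IFN-γ released into the extracellular medium was quantified with human ELISA kits 12 and 24 h after drug treatment. Controls were inflamed untreated cells and market-drug (Disprin)-treated cells.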

Data set [2] deals with astrocyte (SVG) cell-line. Kind of data set: MTT assay, SVG. The settings on record: Homo sapiens, Astrocyte, read-out: IC50, half concentration of druggable compound to inhibit cell growth. Type of data set: cell-based, human. In outline:
(§2)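 MTT (thiazolyl blue tetrazolium bromide) assay on LPS-inflamed CHME3 or SVG cells, fourth passage. […] Read-out is percent viable cells, plus a growth-inhibitory IC50 (concentration halving cell growth) for each cell line.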
For orientation: Tetrazolium assays rely on reduction of a dye to a coloured formazan, in cell work by metabolically active cells.

The next data set is described as follows: MTT assay, SVG. It counts as cell-based, human. Particulars: human, SVG astrocyte cells. In outline: as §2
The subject of data set [3] is IL-12. Kind of data set: IL-12 ELISA, LPS-treated SVG. The settings on record: selected dose. It counts as cell-based, human. In outline: as §1
The test system of a further data set is human microglia (CHME3). Kind of data set: MTT assay, CHME3. It counts as cell-based. The settings on record: Homo sapiens, Microglia, read-out: IC50, half concentration of druggable compound to inhibit cell growth. An outline of the steps:
as §2

The nature of another data set: MTT assay, CHME3. The settings on record: human, CHME3 microglia cells. It counts as cell-based, human. In outline:
as §2

The test system of data set [4] is IFN-γ. Kind of data set: IFN-γ ELISA, LPS-treated SVG. It counts as cell-based, human. The settings on record: selected dose. In outline:
as §1
(An ELISA detects its analyte on a solid surface through an enzyme-linked reagent.)

For data set [5], the system named is IFN-γ. Kind of data set: IFN-γ ELISA, LPS-treated CHME3. Particulars: selected dose. Type of data set: cell-based, human. An outline of the steps:
as §1

Molecules are shown by their SMILES.

On to `O=C(/C=C/C=C/c1ccc2c(c1)OCO2)N(CCCO[N+](=O)[O-])c1ccc(CO)cc1` [PA-3′k, 3-((2 E,4 E)-5-(benzo[d][1,3]dioxol-5-yl)-N-(4-(hydroxymethyl)phenyl)penta-2,4-dienamido)propyl nitrate], for which the IL-12 quantification in the data set with IL-12 [1] (12 h after drug treatment) was 81.68 ± 4.00; in the data set on IL-12 [1] (24 h after drug treatment) it was 101.88 ± 5.22; in the data set with IL-12 [3] (12 h after drug treatment), 88.11 ± 2.80; in the data set on IL-12 [3] (24 h after drug treatment) it was 96.37 ± 2.95. In addition, the values for the IC50 (in data set [2]; in the data set with human microglia (CHME3)) were 0.0679 µg/mL and 0.0678 µg/mL, respectively. Besides, the viability (in general, a per cent measure of how many cells are alive, often set against a control) at 24 h came out at 89.1 ± 1.96% in “MTT assay, SVG” and 86.1 ± 2.57% in the data set “MTT assay, CHME3”. Besides, the IFN-γ quantification turned out to be 42.57 ± 3.58 in the data set with IFN-γ [4] (12 h after drug treatment), 55.81 ± 2.89 in the data set on IFN-γ [4] (24 h after drug treatment), 46.35 ± 3.58 in the data set on IFN-γ [5] (12 h after drug treatment) and 54.86 ± 3.41 with IFN-γ [5] (24 h after drug treatment).
